The source made the active and inactive calls. No cut-off for these calls is given here.
Legend:
PBMC = test: Cytotoxicity against human PBMC by CellTiter 96 non-radioactive cell proliferation colorimetric assay; assay type: cell-based
Procedure, shortened: (§1)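 A CellTiter 96 colorimetric cell proliferation read-out was used in primary human PBM cells, CEM, Vero and HepG2 cells. CC50 is the concentration that inhibits cell growth by 50%.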

Hepatitis B virus [1] = test: Antiviral activity against HBV infected in human HepAD38 cells assessed as reduction in viral replication by RT-PCR method; assay type: functional, organism-based
Procedure, shortened: (§2)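 HBV DNA replication in HepAD38 cells was quantified by RT-PCR following an earlier published method, with data relative to the untreated control. EC50 (50% inhibition of HBV DNA replication) was derived by linear regression. Values are the mean ± SD of two or three replicates from 2 independent experiments.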

CCRF-CEM = test: Cytotoxicity against human CEM cells by CellTiter 96 non-radioactive cell proliferation colorimetric assay; assay type: cell-based; conditions: ccrf-cem; procedure, shortened: as §1
HepG2 = test: Cytotoxicity against human HepG2 cells by CellTiter 96 non-radioactive cell proliferation colorimetric assay; assay type: cell-based; procedure, shortened: as §1
Vero = test: Cytotoxicity against African green monkey Vero cells by CellTiter 96 non-radioactive cell proliferation colorimetric assay; assay type: cell-based; conditions: chlorocebus sabaeus, vero; procedure, shortened: as §1
[2] = target: Core antigen (Hepatitis B virus) (UniProt Q03732); test: Inhibition of capsid in HBV infected in human HepAD38 cells assessed as reduction in cccDNA formation by measuring reduction in HBe antigen secretion at 10 uM after 14 days by ELISA relative to control; assay type: cell-based
Procedure, shortened: (§3)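 HepAD38 cells, collagen-coated wells, DMEM/F12 with 10% heat-inactivated FBS. Tetracycline withdrawn 7 days to allow DNA synthesis and cccDNA formation; at day 7 tetracycline (0.3 μg/ml) plus compound re-added. Compound at 10 μM or 0.001–10 μM, medium and compound replenished every 5 days. Day-14 supernatant HBeAg by ELISA; EC50 by linear regression.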

[3] = target: Core antigen (Hepatitis B virus) (UniProt Q03732); test: (§4) Inhibition of capsid in HBV infected in human HepAD38 cells assessed as reduction in tetracycline-induced cccDNA formation by measuring reduction in HBe antigen secretion after 14 days by ELISA; assay type: cell-based; procedure, shortened: as §3
Core antigen = Core antigen (Hepatitis B virus, UniProt Q03732); test: as §4; assay type: cell-based; procedure, shortened: as §3
Hepatitis B virus [4] = test: Antiviral activity against HBV infected in human HepAD38 cells assessed as reduction in extracellular viral DNA level by RT-PCR method; assay type: functional, organism-based; procedure, shortened: as §2
Hepatitis B virus [5] = test: Antiviral activity against HBV infected in human HepAD38 cells assessed as reduction in intracellular viral DNA level by RT-PCR method; assay type: functional, organism-based; procedure, shortened: as §2
Hepatitis B virus [6] = test: Inhibition of HBV capsid cp149 assembly expressed in Escherichia coli BL21 at 20 uM preincubated for 1 hr followed by NaCl stimulation measured after overnight incubation by uranyl acetate staining based electron microscopic method
Procedure, shortened: (§5)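 Untagged HBV core residues 1–149 expressed in E. coli BL21 (1 mM IPTG, 16 °C overnight), purified as capsids, dissociated to dimers with 4 M urea in carbonate buffer pH 9.5; >95% pure. Dimers preincubated 1 hr with compound (20 μM), then capsid buffer added (final NaCl 300 mM, Cp149 monomer 10 μM); held 4 °C overnight; uranyl acetate negative-stain EM, single-blind.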

Hepatitis B virus [7] = test: Antiviral activity against HBV infected in human HepAD38 cells assessed as inhibition of viral replication at 10 uM by RT-PCR method relative to control; assay type: functional
Procedure, shortened: (§6)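 HBV DNA replication in HepAD38 cells was quantified by RT-PCR following an earlier published method. Each compound was tested at a single 10 μM concentration. Results are % inhibition ± SD relative to the untreated control.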

Hepatitis B virus [8] = test: Antiviral activity against HBV infected in human HepAD38 cells assessed as reduction in intracellular viral DNA level at 10 uM by RT-PCR method relative to control; assay type: functional; set-up: scale not given: the % may be the effect or the level left
Procedure, shortened: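 HepAD38 cells; intracellular HBV DNA quantified by RT-PCR, expressed relative to untreated control; single-point inhibition given as percent at 10 μM, mean ± SD of two or three replicates from 2 independent experiments.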

Hepatitis B virus [9] = test: Antiviral activity against HBV infected in human HepAD38 cells assessed as reduction in extracellular viral DNA level at 10 uM by RT-PCR method relative to control; assay type: functional; set-up: scale not given: the % may be the effect or the level left; procedure, shortened: as §6
Hepatitis B virus [10] = test: Inhibition of HBV capsid cp149 assembly expressed in Escherichia coli BL21 assessed as spherical capsid aggregation in to clusters at 20 uM preincubated for 1 hr followed by NaCl stimulation measured after overnight incubation by uranyl acetate staining based electron microscopic method; procedure, shortened: as §5
[11] = target: Core antigen (Hepatitis B virus) (UniProt Q03732); test: Inhibition of capsid in HBV infected in human HepAD38 cells assessed as reduction in cccDNA formation by measuring reduction in HBe antigen secretion at 3 to 4 uM after 14 days by ELISA relative to control; assay type: cell-based; procedure, shortened: as §3

Core antigen, sequence (Q03732 whole entry): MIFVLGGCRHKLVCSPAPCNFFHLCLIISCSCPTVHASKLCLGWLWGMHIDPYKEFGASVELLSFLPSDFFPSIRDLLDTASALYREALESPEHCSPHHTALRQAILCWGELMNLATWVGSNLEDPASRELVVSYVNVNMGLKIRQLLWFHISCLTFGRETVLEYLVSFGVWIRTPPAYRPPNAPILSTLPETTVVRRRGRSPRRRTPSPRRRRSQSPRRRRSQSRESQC
Core antigen (Hepatitis B virus), sequence (Q03732 as listed by the source): as the sequence (Q03732 whole entry) above

Row | Structure (SMILES) | CC50 (PBMC) | EC50 (Hepatitis B virus [1]) | CC50 (CCRF-CEM) | CC50 (HepG2) | CC50 (Vero) | inhibition [2] | EC90 [3] | EC50 (Core antigen) | EC90 (Hepatitis B virus [1]) | EC50 (Hepatitis B virus [4]) | EC90 (Hepatitis B virus [4]) | EC50 (Hepatitis B virus [5]) | EC90 (Hepatitis B virus [5]) | inhibition (Hepatitis B virus [6]) | inhibition at 10 µM (Hepatitis B virus [7]) | Activity (Hepatitis B virus [8]) | Activity (Hepatitis B virus [9]) | inhibition (Hepatitis B virus [10]) | inhibition [11]
1 | CCOC(=O)[C@H](CC(C)C)NS(=O)(=O)c1ccc(F)c(C(=O)Nc2ccc(F)c(F)c2)c1 | 58.1 µM | > 10 µM | 10.8 µM | > 100 µM | 39.1 µM |  |  |  |  |  |  |  |  |  |  |  |  |  | 
2 | O=C(Nc1ccc(F)c(F)c1)c1cc(NS(=O)(=O)C2CCCC2)ccc1F | > 100 µM | 2.1 µM | 54.2 µM | > 100 µM | 29.1 µM | 66% | > 10 µM | 6 µM | 9.5 µM | 2.1 µM | 9.5 µM | 0.3 µM | 3.6 µM |  |  |  |  |  | 
3 | CS(=O)(=O)NS(=O)(=O)c1ccc(F)c(C(=O)Nc2ccc(F)c(F)c2)c1 | > 100 µM | > 10 µM | > 100 µM | > 100 µM | > 100 µM |  |  |  |  |  |  |  |  |  |  |  |  |  | 
4 | O=C(Nc1ccc(F)c(F)c1)c1cc(S(=O)(=O)N2CCCC2=O)ccc1F | > 100 µM | > 10 µM | 37.8 µM | > 100 µM | 39.6 µM |  |  |  |  |  |  |  |  |  |  |  |  |  | 
5 | CC(C)(NC(=O)c1cccc(S(=O)(=O)NC2CCCC2)c1)c1ccc(F)c(F)c1 | > 100 µM | > 10 µM | 64 µM | > 100 µM | 84.3 µM |  |  |  |  |  |  |  |  | inactive |  |  |  |  | 
6 | O=C(Nc1ccc(F)c(F)c1)c1cc(S(=O)(=O)N2CCC(F)(F)C2)ccc1F | > 100 µM | 6.7 µM | 4.8 µM | > 100 µM | 21.3 µM |  |  |  | > 10 µM |  |  |  |  |  | 83% |  |  |  | 
7 | C=C1[C@H](CO)[C@@H](O)C[C@@H]1n1cnc2c(=O)[nH]c(N)nc21.O |  |  |  |  |  | < 1% |  | > 10 µM |  | 0.0007 µM | 0.1 µM | ≤ 0.0001 µM | 0.009 µM |  |  | 53% |  |  | 
8 | O=C1c2cc(S(=O)(=O)NC3CCCC3)ccc2CCN1c1ccc(F)c(F)c1 | > 100 µM | > 10 µM | > 100 µM | > 100 µM | > 100 µM |  |  |  |  |  |  |  |  |  |  |  |  |  | 
9 | CN(C1CCCC1)S(=O)(=O)c1ccc(F)c(C(=O)Nc2ccc(F)c(F)c2)c1 | 25.8 µM | 7.7 µM | 14.5 µM | 48.6 µM | 18.3 µM |  |  |  | ≥ 10 µM |  |  |  |  |  | 87% |  |  |  | 
10 | O=C(Nc1ccc(F)c(F)c1)c1cc(NS(=O)(=O)C2CCCCC2)ccc1F | > 100 µM | 3.7 µM | 74.5 µM | 80.4 µM | 6.4 µM | 67% | > 10 µM | 9.7 µM | ≥ 10 µM | 3.7 µM | ≥ 10 µM | < 0.1 µM | 7.9 µM |  |  | 63% | 86% |  | 
11 | O=C(Nc1ccc(F)c(F)c1)c1cc(S(=O)(=O)N2CC(F)(F)C(F)(F)C2)ccc1F | > 100 µM | 9.2 µM | ≤ 1 µM | > 100 µM | 9 µM |  |  |  | > 10 µM |  |  |  |  |  | 59% |  |  |  | 
12 | O=C(Nc1ccc(F)c(F)c1)c1cc(S(=O)(=O)N2CC(F)(F)C2)ccc1F | 69.1 µM | 1.2 µM | 3.7 µM | 27 µM | 14.7 µM |  | 3.2 µM | 1 µM | 6.3 µM | 1.2 µM | 6.3 µM | 0.9 µM | 9.7 µM |  |  |  |  | Active | 90%
13 | COC(=O)[C@H](Cc1ccccc1)NS(=O)(=O)c1ccc(F)c(C(=O)Nc2ccc(F)c(F)c2)c1 | > 100 µM | > 10 µM | 31.6 µM | 76.8 µM | > 100 µM |  |  |  |  |  |  |  |  |  |  |  |  |  | 
14 | CC(NS(=O)(=O)c1ccc(F)c(C(=O)Nc2ccc(F)c(F)c2)c1)c1ccccc1 (stereo unspecified) | > 100 µM | 7.7 µM | 3.6 µM | > 100 µM | 68 µM |  |  |  | 9.3 µM |  |  |  |  |  |  |  |  |  | 
15 | O=C(Nc1ccc(F)c(F)c1)c1cc(NS(=O)(=O)C2CC2)ccc1F | 39.2 µM | 6.9 µM | 11.8 µM | 61.8 µM | 30.7 µM | 61% | > 10 µM | 5.5 µM | > 10 µM | 6.9 µM | > 10 µM | 0.8 µM | 8.1 µM |  |  |  | 76% |  | 

Source: ChEMBL document CHEMBL4190254, “Synthesis of sulfamoylbenzamide derivatives as HBV capsid assembly effector” (Eur J Med Chem, 2017)
